# Reference: ChEMBL document CHEMBL2150987, “Synthesis and evaluation of novel 1,3,4-oxadiazole derivatives of marine bromopyrrole alkaloids as antimicrobial agent” (2012)
# Assays:
# Assay type in all cases: functional
# [1] = system: Pseudomonas aeruginosa; test: Antibacterial activity against Pseudomonas aeruginosa ATCC 27853 after 24 hrs by broth dilution method; conditions: ATCC 27853, 24 h
# How it was run: (§1)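 Nutrient broth containing logarithmic twofold serial dilutions of compound, inoculated with about 5 × 10⁵ CFU/mL of actively dividing bacteria, incubated 24 h at 37 °C. Growth was read visually and spectrophotometrically. MIC was the lowest concentration (highest dilution) that arrested growth. Ciprofloxacin served as standard.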
# [2] = system: Mycobacterium tuberculosis; test: Antitubercular activity against Mycobacterium tuberculosis H37Rv after 7 days by resazurin microtiter assay; conditions: 168 h
# [3] = system: Candida albicans; test: Antifungal activity against Candida albicans after 48 hrs by […]
# [4] = system: Staphylococcus aureus; test: Antibacterial activity against Staphylococcus aureus ATCC 25923 after 24 hrs by broth dilution method; conditions: ATCC 25923, 24 h; how it was run: as §1
# [5] = system: Klebsiella pneumoniae; test: Antibacterial activity against Klebsiella pneumoniae after 24 hrs by broth dilution method; how it was run: as §1
# [6] = system: Escherichia coli; test: Antibacterial activity against Escherichia coli ATCC 25922 after 24 hrs by broth dilution method; conditions: ATCC 25922, 24 h; how it was run: as §1
Compound,MIC [1],MIC [2],MIC [3],MIC [4],MIC [5],MIC [6]
Oc1ccccc1-c1nnc(-c2cc(Br)c(Br)[nH]2)o1,12.5 µg/mL,36.5 µg/mL,6.25 µg/mL,1.56 µg/mL,100 µg/mL,3.12 µg/mL
Brc1cc(-c2nnc(/C=C/c3ccccc3)o2)[nH]c1Br,6.25 µg/mL,78.5 µg/mL,12.5 µg/mL,3.12 µg/mL,100 µg/mL,12.5 µg/mL
Oc1ccc(-c2nnc(-c3cc(Br)c(Br)[nH]3)o2)cc1,6.25 µg/mL,25 µg/mL,12.5 µg/mL,12.5 µg/mL,100 µg/mL,12.5 µg/mL
Fc1ccc(Cl)c(-c2nnc(-c3cc(Br)c(Br)[nH]3)o2)c1,6.25 µg/mL,6.5 µg/mL,12.5 µg/mL,1.56 µg/mL,100 µg/mL,1.56 µg/mL
O=[N+]([O-])c1ccc(-c2nnc(-c3cc(Br)c(Br)[nH]3)o2)cc1,6.25 µg/mL,9 µg/mL,1.56 µg/mL,1.56 µg/mL,100 µg/mL,1.56 µg/mL
Brc1cc(-c2nnc(-c3cc(Br)c(Br)[nH]3)o2)[nH]c1Br,6.25 µg/mL,3.5 µg/mL,1.56 µg/mL,1.56 µg/mL,100 µg/mL,1.56 µg/mL
Brc1cc(-c2nnc(-c3ccccc3)o2)[nH]c1Br,6.25 µg/mL,98.7 µg/mL,12.5 µg/mL,6.25 µg/mL,100 µg/mL,12.5 µg/mL
COc1cc(/C=C/c2nnc(-c3cc(Br)c(Br)[nH]3)o2)ccc1O,12.5 µg/mL,112 µg/mL,12.5 µg/mL,1.56 µg/mL,100 µg/mL,12.5 µg/mL
Brc1cc(-c2nnc(-c3ccncc3)o2)[nH]c1Br,12.5 µg/mL,3.5 µg/mL,12.5 µg/mL,1.56 µg/mL,100 µg/mL,12.5 µg/mL
Brc1cc(-c2nnc(/C=C/C3=COc4ccccc4C3)o2)[nH]c1Br,12.5 µg/mL,2 µg/mL,12.5 µg/mL,1.56 µg/mL,100 µg/mL,3.12 µg/mL
Sc1nnc(-c2cc(Br)c(Br)[nH]2)o1,12.5 µg/mL,54.5 µg/mL,12.5 µg/mL,12.5 µg/mL,100 µg/mL,12.5 µg/mL
CSc1nnc(-c2cc(Br)c(Br)[nH]2)o1,25 µg/mL,89.5 µg/mL,12.5 µg/mL,12.5 µg/mL,100 µg/mL,12.5 µg/mL
CCSc1nnc(-c2cc(Br)c(Br)[nH]2)o1,25 µg/mL,118 µg/mL,12.5 µg/mL,12.5 µg/mL,100 µg/mL,12.5 µg/mL
Brc1cc(-c2nnc(Sc3ccccc3)o2)[nH]c1Br,25 µg/mL,23.5 µg/mL,6.25 µg/mL,12.5 µg/mL,100 µg/mL,12.5 µg/mL
O=C(CSc1nnc(-c2cc(Br)c(Br)[nH]2)o1)c1ccccc1,12.5 µg/mL,1.5 µg/mL,1.56 µg/mL,12.5 µg/mL,100 µg/mL,3.12 µg/mL
O=C(Cc1ccccc1)c1nnc(-c2cc(Br)c(Br)[nH]2)o1,12.5 µg/mL,146 µg/mL,12.5 µg/mL,3.12 µg/mL,100 µg/mL,3.12 µg/mL
Nc1ccc(-c2nnc(-c3cc(Br)c(Br)[nH]3)o2)cc1,6.25 µg/mL,16.5 µg/mL,12.5 µg/mL,3.12 µg/mL,100 µg/mL,1.56 µg/mL
Clc1ccc(-c2nnc(-c3cc(Br)c(Br)[nH]3)o2)cc1,6.25 µg/mL,9.5 µg/mL,12.5 µg/mL,1.56 µg/mL,100 µg/mL,1.56 µg/mL
COc1ccc(-c2nnc(-c3cc(Br)c(Br)[nH]3)o2)cc1,6.25 µg/mL,56.5 µg/mL,12.5 µg/mL,3.12 µg/mL,100 µg/mL,3.12 µg/mL
Clc1ccc(-c2nnc(-c3cc(Br)c(Br)[nH]3)o2)c(Cl)c1,6.25 µg/mL,1.6 µg/mL,12.5 µg/mL,6.25 µg/mL,100 µg/mL,12.5 µg/mL
C[C@@H]1[C@H](O)[C@@H](C)/C=C/C=C/C=C/C=C/C=C/C=C/C=C/[C@H](O[C@@H]2O[C@H](C)[C@@H](O)[C@H](N)[C@@H]2O)C[C@@H]2O[C@](O)(C[C@@H](O)C[C@@H](O)[C@H](O)CC[C@@H](O)C[C@@H](O)CC(=O)O[C@H]1C)C[C@H](O)[C@H]2C(=O)O [AMPHOTERICIN B],–,–,1.56 µg/mL,–,–,–
O=C(O)c1cn(C2CC2)c2cc(N3CCNCC3)c(F)cc2c1=O [CIPROFLOXACIN],3.12 µg/mL,–,–,1.56 µg/mL,1.56 µg/mL,–
NNC(=O)c1ccncc1 [ISONIAZID],–,0.4 µg/mL,–,–,–,–
